Laboratory results: ChEMBL document CHEMBL4513216, “Probing the Open Global Health Chemical Diversity Library for Multistage-Active Starting Points for Next-Generation Antimalarials” (ACS Infect Dis, 2020)

Experiment: Toxicity liver stage against HepG2, at 10uM
Format: cell-based
Set-up: test concentration 10 uM, cell line HepG2-A16-CD81EGFP
Details: human, HepG2-A16-CD81EGFP cells; read-out: INHIBITION
Outline: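 Uninfected HepG2-A16-CD81EGFP cells, 3 × 10^3 per well, 1536-well, plated on prespotted compound at 10 μM final, parasite-free screening media added to match infected plates; puromycin 10 μM positive, DMSO 0.5% negative; run in parallel with 48 h PbLuc assay at 37 °C, 5% CO2; viability by CellTiter-Glo luminescence, normalized to controls.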

For `CN1CC(c2ccccc2)C2(CCN(C(=O)c3ccc[nH]3)CC2)C1=O` (stereo unspecified), the cytotoxicity at 10 µM was 9.25%.
With `CNC(=O)N1CCC2(COCc3c(C)nc(NCc4ccco4)nc32)C1` (stereo unspecified) the cytotoxicity at 10 µM was 11.2%.
`COCC1CN(Cc2ccoc2)Cc2cn(CC3CCOCC3)nc21` (stereo unspecified) gave a cytotoxicity at 10 µM of 11.6%.
`Cc1cccc(CSc2ncc(Cl)c(C(=O)O)n2)c1` gave a cytotoxicity at 10 µM of 3.86%.
With `O=C(NCC1(CO)CC1)c1cccc2ccccc12` the cytotoxicity at 10 µM was -12.5%.
Work on `CC(NC(N)=O)C(=O)N(C)Cc1cccc(C(F)(F)F)c1` (stereo unspecified) yielded a cytotoxicity at 10 µM of -5.14%.
For `O=C(Nc1cc(C(F)(F)F)c[nH]c1=O)C1CCNCC1`, the cytotoxicity at 10 µM was 6.01%.
`CC(C)(C)NC(=O)c1cnc(C(C)(C)C)s1` gave a cytotoxicity at 10 µM of 3.72%.
With `Cc1ccc(-c2nc(C(=O)N(C)CC(=O)N(C)C)cs2)c(C)c1` the cytotoxicity at 10 µM was -10.1%.
With `CCNC(=O)NCC1(CN2CCOCC2)CCCCC1` the cytotoxicity at 10 µM was 6.73%.
Compound `O=C(COC1CCCCC1)N1CCN(C(=O)Cc2ccccn2)CC1` has a cytotoxicity at 10 µM of -1.3%.
Compound `c1cc(C2CCN(Cc3nc(C4CC4)no3)CC2)[nH]n1` has a cytotoxicity at 10 µM of 7.45%.
For `CCN(CC)Cc1ccc(C(=O)NC2CCc3ccccc32)o1` (stereo unspecified), the cytotoxicity at 10 µM was -3.97%.
`COc1ccc(Cl)cc1-c1cc(NC(=O)CNC(=O)C2CC2)[nH]n1` gave a cytotoxicity at 10 µM of -3.61%.
`Cc1ncc(CNc2ccc(C(=O)NCc3ccco3)cc2C)s1` showed a cytotoxicity at 10 µM of -10.5%.
Work on `COCc1ccccc1C(=O)NCCCN1CCCC1C(=O)N(C)C` (stereo unspecified) yielded a cytotoxicity at 10 µM of -14.5%.
For `CCNC(=O)[C@@H]1C[C@@H](N)CN1Cc1ccc2cccc(Cl)c2n1`, the cytotoxicity at 10 µM was 12.9%.
In the case of `CCN(Cc1noc(C2CCC2)n1)C(=O)CCc1cc2n(n1)CCNC2`, the cytotoxicity at 10 µM is reported as 10.5%.
For `O=C1NCCc2c1sc1ccc(C(=O)N3CC[C@H](CO)[C@H](O)C3)cc21`, the cytotoxicity at 10 µM was -1.7%.
For `O[C@@]1(CNCCOc2ccccc2)CCCN2CCCC[C@@H]21`, the cytotoxicity at 10 µM was -2.96%.
With `CN(Cc1ccsc1)Cc1nc(-c2cnccn2)no1` the cytotoxicity at 10 µM was -0.164%.
In the case of `CC(Cn1cncn1)NCc1ccc2nonc2c1` (stereo unspecified), the cytotoxicity at 10 µM is reported as 3.05%.
`CN(Cc1ccsc1)Cc1ccc(C2CCCCO2)o1` (stereo unspecified) gave a cytotoxicity at 10 µM of -2.11%.
In the case of `Cn1ccnc1-c1nccn1C[C@@H]1CCCN2CCCC[C@H]12`, the cytotoxicity at 10 µM is reported as 2.68%.
Work on `CCc1cc(CN(C)C(=O)c2nnc(CN(C)C)o2)on1` yielded a cytotoxicity at 10 µM of 1.77%.
With `O=C1N(C2CCOCC2)CCCC12CCN(c1ncccc1Cl)C2` (stereo unspecified) the cytotoxicity at 10 µM was -129%.
`Cc1cccc(-c2nccn2-c2cccc(CC(=O)O)c2)n1` showed a cytotoxicity at 10 µM of 4.55%.
In the case of `Cc1nc(N2CCOc3ccc(CO)cc3C2)c2nc(C)oc2n1`, the cytotoxicity at 10 µM is reported as 7.91%.
With `O=C(CSCC1CC1)N1CCc2[nH]nc(COc3ccccc3)c2C1` the cytotoxicity at 10 µM was -7.01%.
With `COC(=O)NCC(=O)N1CCCCC1c1nc2cc(F)ccc2[nH]1` (stereo unspecified) the cytotoxicity at 10 µM was -1.41%.
In the case of `CSCC(=O)N1CCc2c(cnc(C)c2-c2noc(-c3cc[nH]n3)n2)C1`, the cytotoxicity at 10 µM is reported as 1.87%.
Work on `CC(Cn1cncn1)NC1CCN(Cc2cccc(O)c2)CC1` (stereo unspecified) yielded a cytotoxicity at 10 µM of 2.64%.
Work on `Cc1cnn(C2CCCN(C(=O)Cc3ccc(C)s3)C2)c1` (stereo unspecified) yielded a cytotoxicity at 10 µM of -13.4%.
`Cc1ccc(N2CCCC(NCc3nnc(-c4ccco4)o3)C2)nn1` (stereo unspecified) showed a cytotoxicity at 10 µM of -9.07%.
Work on `COc1cccc(CNCC2CN(C)CCO2)c1` (stereo unspecified) yielded a cytotoxicity at 10 µM of -15.2%.
Work on `Cn1cnnc1C1CCN(C(=O)CCOc2ccc(Cl)cc2)CC1` yielded a cytotoxicity at 10 µM of -8.94%.
`CC(c1ccc(F)cc1)N1CCN(Cc2nccn2C)CC1` (stereo unspecified) gave a cytotoxicity at 10 µM of -25.7%.
Compound `O=C(NCc1ccco1)N(CCCO)C1CCCc2ccccc21` (stereo unspecified) has a cytotoxicity at 10 µM of -9.53%.
Compound `CCOc1ccc(NC(=O)N(C)Cc2cnn(C)c2)c(C)c1` has a cytotoxicity at 10 µM of -9.63%.
`CC(C)n1nc2c(cc1=O)CN(CCCN1CCCC1=O)CC2` showed a cytotoxicity at 10 µM of -8.08%.
In the case of `Cc1cc(C(=O)NC(COCC(C)C)c2ccco2)no1` (stereo unspecified), the cytotoxicity at 10 µM is reported as -8.71%.
In the case of `O=C(NCc1nncn1-c1ccccc1)C1CCCC1`, the cytotoxicity at 10 µM is reported as -11.5%.
Compound `O=C(NCC1CC[C@@H]2[C@@H]1OCCN2Cc1cccs1)c1ccco1` (stereo partly specified) has a cytotoxicity at 10 µM of 3.23%.
With `Cc1ccc(CN2CCC3(CC(=O)N(c4cccc(F)c4)C3)C2)o1` (stereo unspecified) the cytotoxicity at 10 µM was -140%.
For `CC(=O)N1CCO[C@@H]2CN(C(=O)NCc3cccnc3)CC[C@@H]2C1`, the cytotoxicity at 10 µM was 7.34%.
In the case of `O=C(c1ccnnc1)N1C[C@@H]2OCCN(CCN3CCCC3)[C@@H]2C1`, the cytotoxicity at 10 µM is reported as 4.22%.
